Usually IC50 stands for the point on the concentration scale where inhibition reaches its midpoint. A high value points to a need for much substance.

Some results are limits rather than exact numbers.

The results in this text go back to ChEMBL document CHEMBL1149157, “Synthesis and structure-activity relationship of novel antitumoral platinum xanthate complexes” (J Med Chem, 2004).

Type in all cases: functional, cell-based, Homo sapiens
For assay [1], the system named is Calu-6. Description: Cytotoxic activity was determined in vitro in Calu-6 cell line culture at pH 7.4. The gist of the method:
(§1)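 Plated at 2×10^6 cells/plate. After one day, medium was replaced with pH 7.4 medium (2.2 g NaHCO3/L) and equilibrated under 5% CO2. Cells got 2 h at 37°C, in quadruplicate, of a 1:2 series 50–0.8 µg/mL (acetone ≤5%), then drug-free pH 7.4 medium for 24–96 h until controls were confluent. Fixed with 3% formaldehyde, stained with 1% crystal violet, A550. IC50 from dose–response curves; mean of four assays ± SD.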

For assay [2], the system named is Calu-6. Description: Cytotoxic activity was determined in vitro in Calu-6 cell line culture at pH 6.8. The essentials:
(§2)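 Seeded at 2×10^6 cells/plate. Next day, switched to pH 6.8 medium (1.3 g NaHCO3/L, serum acidified with 1 N HCl) and equilibrated in 5% CO2. Exposed for 2 h at 37°C in quadruplicate to 50–0.8 µg/mL (1:2 series; acetone ≤5%), then given drug-free pH 7.4 medium until controls were confluent. Read by formaldehyde fixation and crystal violet at 550 nm. IC50 from dose–response curves, mean of four assays ± SD.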

Assay [3] relates to KB. Description: Cytotoxic activity was determined in vitro in KB cell line culture at pH 7.4. The essentials: (§3)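 Using pH 7.4 medium (2.2 g NaHCO3/L) on cells plated a day earlier at 2×10^6/plate, with equilibration in 5% CO2. Compounds were applied for 2 h at 37°C in quadruplicate at 50–0.8 µg/mL (1:2; acetone ≤5%), followed by drug-free pH 7.4 medium until controls were confluent. Fixed and stained with crystal violet, dye eluted with ethanol/1% acetic acid, read at 550 nm. IC50 from curves, mean of four ± SD.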

The subject of assay [4] is KB. Description: Cytotoxic activity was determined in vitro in KB cell line culture at pH 6.8. The gist of the method:
(§4)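 Cells at 2×10^6/plate were moved the next day into pH 6.8 medium (1.3 g NaHCO3/L; serum given 1 N HCl; 30 min 5% CO2). Treated 2 h at 37°C, quadruplicate, 50–0.8 µg/mL in 1:2 steps (acetone ≤5%), then grown in drug-free pH 7.4 medium to control confluence. Crystal violet stain eluted with ethanol/1% acetic acid before A550. IC50 from curves, mean of four assays ± SD.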

The subject of assay [5] is LXF-289 cell line. The assay is described as follows: Cytotoxic activity was determined in vitro in LXF-289 cell line culture at pH 6.8. The gist of the method: as §2
Assay [6] relates to LXF-289 cell line. Description: Cytotoxic activity was determined in vitro in LXF-289 cell line culture at pH 7.4. The essentials: as §1
The test system of assay [7] is MCF7. Description: Cytotoxic activity was determined in vitro in MCF-7 cell line culture at pH 6.8. The essentials:
as §4

Assay [8] deals with SK-OV-3. Description: Cytotoxic activity was determined in vitro in SK-OV-3 cell line culture at pH 6.8. The gist of the method: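 SK-OV-3 seeded at 1×10^6 cells/plate. Next day, placed in pH 6.8 medium (1.3 g NaHCO3/L, HCl-treated serum, 5% CO2). Given 2 h at 37°C, in quadruplicate, of 50–0.8 µg/mL (1:2; acetone ≤5%), then drug-free pH 7.4 medium until controls were confluent. Formaldehyde-fixed and crystal violet-stained, A550. IC50 from dose–response curves, mean of four assays ± SD.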

Assay [9] has as its system SK-MEL-25. The assay is described as follows: Cytotoxic activity was determined in vitro in SK-MEL-25 cell line culture at pH 6.8. The essentials:
as §2

Assay [10] deals with SK-MEL-25. The assay is described as follows: Cytotoxic activity was determined in vitro in SK-MEL-25 cell line culture at pH 7.4. The gist of the method: as §1
Assay [11] relates to MCF7. The assay is described as follows: Cytotoxic activity was determined in vitro in MCF-7 cell line culture at pH 7.4. The essentials:
as §3

Assay [12] deals with SK-OV-3. The assay is described as follows: Cytotoxic activity was determined in vitro in SK-OV-3 cell line culture at pH 7.4. The gist of the method:
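With 1×10^6 cells/plate seeded, medium was changed the next day to pH 7.4 (2.2 g NaHCO3/L) under 5% CO2. Cells were exposed 2 h at 37°C in quadruplicate to a 1:2 series of 50–0.8 µg/mL (acetone ≤5%), then given drug-free pH 7.4 medium until controls were confluent. Crystal violet read at 550 nm after formaldehyde fixation. IC50 from curves; mean of four assays ± SD.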

Turning to “2,6-dicyclobutoxy-1,3,5,7-tetrathia-4-platinaspiro[3.3]heptane”, the IC50 in assay [1] was determined as 7 µM; in assay [2], 3 µM; in assay [3], 20 µM; in assay [4] it was 6 µM; in [5] it was 37 µM; in assay [6], 44 µM. In addition, the IC50 in assay [7] was 11 µM; in assay [8] it was 17 µM; in assay [9] it was 7 µM; in assay [10] it was 12 µM; in assay [11] it was 21 µM; in [12], 19 µM.

As for “2,6-bis(propan-2-yloxy)-1,3,5,7-tetrathia-4-platinaspiro[3.3]heptane”, the IC50 in [1] turned out to be 10 µM; in assay [2], 6 µM; in assay [3], 10 µM; in [4], 6 µM; in [5], 10 µM; in [6] it was 30 µM. Also, the IC50 in [7] was 3 µM; in assay [8], 14 µM; in [9], 6 µM; in assay [10] it was 12 µM; in assay [11] it was 7 µM; in assay [12], 33 µM.

For the substance “2,6-bis(2-methylbutoxy)-1,3,5,7-tetrathia-4-platinaspiro[3.3]heptane”, the IC50 in [1] turned out to be 19 µM; in [2] it was 9 µM; in [3], 39 µM; in assay [4] it was 31 µM; in [5], 19 µM; in assay [6] it was 44 µM. For the same substance, the IC50 was found to be 19 µM in assay [7]; 23 µM in assay [8]; 17 µM in assay [9]; 32 µM in assay [10]; 27 µM in assay [11]; 35 µM in [12].

For the substance “2,6-bis(hexyloxy)-1,3,5,7-tetrathia-4-platinaspiro[3.3]heptane”, the IC50 in assay [1] was 37 µM; in assay [2], 23 µM; in assay [3], above 91 µM; in [4], 64 µM; in [5], above 91 µM; in assay [6], above 91 µM. In addition, the IC50 in assay [7] was 44 µM; in [8], 102 µM; in assay [9], 37 µM; in assay [10] it was 70 µM; in assay [11] it was 47 µM; in [12] it was 130 µM.

As to “2,6-bis(octyloxy)-1,3,5,7-tetrathia-4-platinaspiro[3.3]heptane”, the IC50 is 56 µM in assay [1]; 23 µM in [2]; above 83 µM in assay [3]; above 83 µM in assay [4]; 30 µM in assay [5]; 83 µM in assay [6]. Moreover, the IC50 is 31 µM in assay [7]; above 83 µM in assay [8]; 56 µM in assay [9]; above 83 µM in assay [10]; 31 µM in assay [11]; above 83 µM in [12].

With “2,6-bis(2-methylpropoxy)-1,3,5,7-tetrathia-4-platinaspiro[3.3]heptane”, the IC50 in assay [1] was found to be 10 µM; in [2] it was 9 µM; in assay [3], 47 µM; in assay [4], 30 µM; in assay [5] it was 19 µM; in assay [6] it was 37 µM. Further, the IC50 is 27 µM in [7]; 32 µM in assay [8]; 15 µM in assay [9]; 21 µM in [10]; 23 µM in assay [11]; 61 µM in [12].

On to “2,6-bis(pentyloxy)-1,3,5,7-tetrathia-4-platinaspiro[3.3]heptane”, for which the IC50 in [1] stood at 15 µM; in assay [2] it was 9 µM; in assay [3], 25 µM; in assay [4], 16 µM; in [5], 38 µM; in assay [6] it was 62 µM. For the same substance, the IC50 is 10 µM in assay [7]; 31 µM in assay [8]; 19 µM in assay [9]; 32 µM in assay [10]; 34 µM in [11]; 66 µM in assay [12].

On to “2,6-bis(2,2-dimethyl-3-phenylpropoxy)-1,3,5,7-tetrathia-4-platinaspiro[3.3]heptane”, for which the IC50 in assay [1] is 17 µM; in assay [2], 10 µM; in assay [3], above 50 µM; in [4] it was above 50 µM; in [5], above 50 µM; in assay [6], above 50 µM. In addition, the IC50 in [7], in assay [8], in [9], in assay [10], in assay [11] and in assay [12] was above 50 µM throughout.
